These results are taken from ChEMBL document CHEMBL1127645, “Synthesis, structure-activity relationships, and pharmacological evaluation of a series of fluorinated 3-benzyl-5-indolecarboxamides: identification of 4-[[5-[((2R)-2-methyl-4,4,4-trifluorobutyl)carbamoyl]-1-methyl indol- 3-yl]methyl]-3-methoxy-N-[(2-methylphenyl)sulfonyl]benzamide, a potent, …” (J Med Chem, 1994).

As usually defined, the logP is a log measure of how a compound divides between an organic and an aqueous phase. Read a high logP as higher lipophilicity. By Ki is commonly meant the dissociation constant of the complex between target and ligand, obtained from inhibition or displacement. Low readings indicate tighter binding, high ones weaker binding. One may read the ED50 as the dose at which the effect has come halfway, by size or by number of responders. As usually defined, the pKB is the negative decadic logarithm of the KB, by convention in mol/L. The term clearance denotes the rate of elimination divided by the concentration. A word on the inhibition in vivo: it is how much of the control response was suppressed. Higher therefore signals strong suppression.

A short description of data set [1]: Partition coefficient (logP). Particulars: octanol/water.
Data set [2] deals with T1, Cysteinyl leukotriene receptor 1 (Cavia porcellus, UniProt Q2NNR5).
T1 sequence (Q2NNR5 whole entry): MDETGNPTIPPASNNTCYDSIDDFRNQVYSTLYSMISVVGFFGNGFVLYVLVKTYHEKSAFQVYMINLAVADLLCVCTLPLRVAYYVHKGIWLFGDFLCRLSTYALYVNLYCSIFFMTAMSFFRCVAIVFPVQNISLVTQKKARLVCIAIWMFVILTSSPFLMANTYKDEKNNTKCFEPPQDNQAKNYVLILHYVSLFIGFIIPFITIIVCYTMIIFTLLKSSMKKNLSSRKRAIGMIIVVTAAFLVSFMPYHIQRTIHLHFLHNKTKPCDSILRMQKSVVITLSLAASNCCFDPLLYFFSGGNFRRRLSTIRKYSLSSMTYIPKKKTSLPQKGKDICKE
The data set can be described thus: Inhibition constant for displacement of [3H]LTD4 on guinea pig lung parenchymal membranes. It is filed as tissue-based, Lung parenchyma. In outline:
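Guinea pig lung parenchymal membranes; competitive displacement of [3H]LTD4. Ki taken as mean of two experiments, each run in duplicate on separate membrane batches.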
A general note: In a radioligand displacement assay an active substance lowers the binding of a labelled ligand.

The target of data set [3] is T2, Cysteinyl leukotriene receptor 1 (Cavia porcellus) (UniProt Q2NNR5).
T2 sequence (whole entry): T1 sequence (Q2NNR5 whole entry)
Nature of the data set: Effective dose for the inhibition of percent protection from LTD4-induced dyspnea in a conscious guinea pig administered through oral route. It is filed as functional. The procedure, abridged:
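Conscious guinea pig dyspnea model with LTD4 challenge; percent protection from dyspnea plotted against dose (oral or intravenous). ED50 obtained by regression using at least three doses from the linear portion of the dose-response curve; SEM for percent protection was generally ≤25% at each dose.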

The test system of data set [4] is Cavia porcellus. The data set can be described thus: ED50 (p.o.) / ED50 (i.v.) ratio of the compound. Format: functional. In outline:
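Ratio of oral ED50 to intravenous ED50 from the conscious guinea pig LTD4-induced dyspnea model, used as an index of oral bioavailability.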

Data set [5] concerns the target T2, Cysteinyl leukotriene receptor 1 (Cavia porcellus). Nature of the data set: Binding constant in guinea pig tracheal spirals with LTE4. As to conditions: Trachea. It is filed as tissue-based. In outline:
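Guinea pig tracheal spirals contracted with LTE4 as agonist. Antagonist KB derived from concentration-response curves and reported as -log(KB) (pKB); n = number of concentration-response curves.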

Data set [6] concerns Cysteinyl leukotriene receptor (Cavia porcellus). Nature of the data set: Inhibition of percent protection from LTD4-induced dyspnea in a conscious guinea pig administered intravenously.
Data set [7] in a line: Compound was evaluated for clearance in rat. Format: ADME, organism-based. Particulars: in vivo.
Data set [8] is filed under the species Rattus norvegicus. Nature of the data set: Compound was evaluated for the pharmacokinetic characters in Rat. Format: ADME, organism-based. Particulars: in vivo.
Data set [9] in a line: Compound was evaluated for the clearance in rat. Particulars: in vivo. Format: ADME, organism-based.
Data set [10] is described as follows: Bioavailability in guinea pig. It is filed as ADME, organism-based, Cavia porcellus. As to conditions: in vivo.
The nature of data set [11]: Clearance in guinea pig. It is filed as ADME, organism-based, Cavia porcellus. As to conditions: in vivo.
Data set [12] in a line: Compound was evaluated for the oral bioavailability in rat. Particulars: in vivo, read-out: Bioavailabiility. Format: ADME, organism-based.
Data set [13] has as its system Cavia porcellus. Nature of the data set: Inhibition of protection from LTD4-induced dyspnea in a conscious guinea pig administered through oral route at a dose of 3 umol/kg. Format: functional.

`CCC(CNC(=O)c1ccc2c(c1)c(Cc1ccc(C(=O)O)cc1OC)cn2C)CC(F)(F)F` (stereo not drawn) displayed a logP in data set [1] of 5.53.
`COc1cc(C(=O)NS(=O)(=O)c2ccccc2C)ccc1Cc1cn(C)c2ccc(C(=O)NC/C(C)=C\C(F)(F)F)cc12` displayed a Ki in [2] of 2.1 nM. This counts as single-digit nanomolar.
In the case of `COc1cc(C(=O)NS(=O)(=O)c2ccccc2Cl)ccc1Cc1cn(C)c2ccc(C(=O)NCC(C)CC(F)(F)F)cc12` (stereo not drawn), the median effective dose (ED50) in [3] is 2.5 µmol/kg; in data set [6] it was 0.024 µmol/kg. In data set [4], the Ratio is listed as 110. In [5], the pKB was determined as 9.7. Moreover, affinity in data set [2] was put at a Ki of 0.57 nM.
In data set [7], `COc1cc(C(=O)NS(=O)(=O)c2ccccc2C)ccc1Cc1cn(C)c2ccc(C(=O)NC[C@@H](C)CC(F)(F)F)cc12` had a clearance of 1.67 mL/min/kg. In addition, the values for the ED50 in data set [3] and in [6] were 3.73 µmol/kg and 0.047 µmol/kg, respectively. The Ratio in data set [4] came to 79. Further, the negative-log KB (pKB) in data set [5] came to 9.28. The compound also registered a Ki in [2] of 1.45 nM. The Pharmacokinetic in [8] is given as 23%.
`C=C(CNC(=O)c1ccc2c(c1)c(Cc1ccc(C(=O)NS(=O)(=O)c3ccccc3C)cc1OC)cn2C)CC(F)(F)F` gave a Ki in [2] of 3.8 nM.
Turning to `COc1cc(C(=O)NS(=O)(=O)c2ccccc2C)ccc1Cc1cn(C)c2ccc(C(=O)NCC(C)C(F)(F)F)cc12` (stereo not drawn), the logP in [1] turned out to be 5.89. In data set [2], this compound registered an inhibition constant (Ki) of 12 nM.
In the case of `CCC(CNC(=O)c1ccc2c(c1)c(Cc1ccc(C(=O)NS(=O)(=O)c3ccccc3Br)cc1OC)cn2C)CC(F)(F)F` (stereo not drawn), it took a dose of 2.5 µmol/kg to reach the 50% effect level in [3] (ED50). The negative-log KB (pKB) in data set [5] turned out to be 9.3. In data set [2], this compound displayed an inhibition constant Ki of 2.4 nM.
In the case of `COc1cc(C(=O)NS(=O)(=O)c2ccccc2C)ccc1Cc1cn(C)c2ccc(C(=O)NCC(C)(C)CC(F)(F)F)cc12`, the pKB in data set [5] was 8.9. The inhibition constant Ki in data set [2] stood at 2.2 nM.
With `CCC(C)CNC(=O)c1ccc2c(c1)c(Cc1ccc(C(=O)O)cc1OC)cn2C` (stereo not drawn), the logP in data set [1] turned out to be 4.86.
Turning to `CCC(CNC(=O)c1ccc2c(c1)c(Cc1ccc(C(=O)NS(=O)(=O)c3ccccc3C)cc1OC)cn2CC)C(F)(F)F` (stereo not drawn), the pKB in data set [5] came to 9. The compound further yielded an inhibitory constant (Ki) in data set [2] of 5.3 nM.
The compound `COc1cc(C(=O)NS(=O)(=O)c2ccccc2C)ccc1Cc1cn(C)c2ccc(C(=O)NCCC(C)C(F)(F)F)cc12` (stereo not drawn) came in with a logP in data set [1] of 6.3. For the same compound, the inhibition constant Ki in [2] stood at 7.3 nM.
As for `COc1cc(C(=O)NS(=O)(=O)c2ccccc2C)ccc1Cc1cn(C)c2ccc(C(=O)NCC(C)CC(F)(F)F)cc12` (stereo not drawn), the clearance is 1.83 mL/min/kg in data set [9] and 12.3 mL/min/kg in [11]. Moreover, the bioavailability worked out at 12% in [10] and 33% in data set [12]. The same compound displayed a logP in [1] of 6.18. Moreover, the median effective dose (ED50) in [3] amounted to 1.44 µmol/kg; in data set [6], 0.036 µmol/kg. Besides, in [4], the Ratio was found to be 40. The compound further gave a negative-log KB (pKB) in data set [5] of 9.93. In data set [2], this compound returned a Ki of 0.57 nM.
For `COc1cc(C(=O)NS(=O)(=O)c2ccccc2C)ccc1Cc1cn(C)c2ccc(C(=O)NCC3CC(F)(F)C(F)(F)C3)cc12`, the inhibition in vivo at 3 µmol/kg in [13] was 11%. Further, the negative-log KB (pKB) in data set [5] came to 8.6. Also, in data set [2], the Ki was 1.3 nM.
`COc1cc(C(=O)O)ccc1Cc1cn(C)c2ccc(C(=O)NCC(C)CC(F)(F)F)cc12` (stereo not drawn) yielded a logP in data set [1] of 5.12.
Compound `COc1cc(C(=O)NS(=O)(=O)c2ccccc2C)ccc1Cc1cn(C)c2ccc(C(=O)NCC3(CC(F)(F)F)CC3)cc12` displayed an inhibition constant (Ki) in data set [2] of 4.6 nM.
As for `CCCCC(CNC(=O)c1ccc2c(c1)c(Cc1ccc(C(=O)NS(=O)(=O)c3ccccc3C)cc1OC)cn2C)C(F)(F)F` (stereo not drawn), in data set [5], the pKB was found to be 8.8. Besides, the affinity in data set [2], expressed as Ki, was 5 nM.
Turning to `CCCn1cc(Cc2ccc(C(=O)NS(=O)(=O)c3ccccc3C)cc2OC)c2cc(C(=O)NCC(C)CC(F)(F)F)ccc21` (stereo not drawn), the Ki in data set [2] stood at 1.7 nM.
With `CCC(CC)CNC(=O)c1ccc2c(c1)c(Cc1ccc(C(=O)O)cc1OC)cn2C`, the lipophilicity (logP) in [1] worked out at 5.42.
For the compound `CCC(CC)CNC(=O)c1ccc2c(c1)c(Cc1ccc(C(=O)NS(=O)(=O)c3ccccc3C)cc1OC)cn2C`, the values for the ED50 in data set [3] and in [6] were 14.7 µmol/kg and 1.09 µmol/kg, respectively. The same compound yielded a pKB in [5] of 8. Moreover, in data set [2], the Ki came out at 4.7 nM.
Regarding `COc1cc(C(=O)NS(=O)(=O)c2ccccc2C)ccc1Cc1cn(C)c2ccc(C(=O)NCC3CCCC3)cc12`, the 50% effective dose (ED50) was 19.2 µmol/kg in [3] and 0.69 µmol/kg in data set [6]. The Ratio in data set [4] turned out to be 28. Also, the pKB in data set [5] was found to be 8.4. This compound had a Ki in data set [2] of 3.2 nM.
`COc1cc(C(=O)NS(=O)(=O)c2ccccc2C)ccc1Cc1cn(C)c2ccc(NC(=O)OC3CCCC3)cc12` showed a median effective dose (ED50) in data set [3] of 0.54 µmol/kg. The same compound returned a negative-log KB (pKB) in data set [5] of 9.67.
For the compound `CCC(C)CNC(=O)c1ccc2c(c1)c(Cc1ccc(C(=O)NS(=O)(=O)c3ccccc3C)cc1OC)cn2C` (stereo not drawn), in data set [1], the log partition coefficient (logP) is 5.85. Besides, the values for the 50% effective dose (ED50) in data set [3] and in data set [6] were 20 µmol/kg and 1.39 µmol/kg, respectively. Moreover, the Ratio in data set [4] was 14. Further, in data set [5], the negative-log KB (pKB) is 8.7. This compound registered an inhibition constant (Ki) in data set [2] of 5.2 nM.
Turning to `COc1cc(C(=O)NS(=O)(=O)c2ccccc2Cl)ccc1Cn1cc(C)c2ccc(C(=O)NCC(C)CC(F)(F)F)cc21` (stereo not drawn), the Ki in data set [2] came out at 4.9 nM.
Regarding `COc1cc(C(=O)NS(=O)(=O)c2ccccc2C)ccc1Cn1ccc2ccc(C(=O)NCC(C)CC(F)(F)F)cc21` (stereo not drawn), the Ki in [2] is 7.7 nM.
The compound `CCC(CNC(=O)c1ccc2c(c1)c(Cc1ccc(C(=O)NS(=O)(=O)c3ccccc3C)cc1OC)cn2C)CC(F)(F)F` (stereo not drawn) had a logP in [1] of 6.45. For the same compound, the ED50 in data set [3] stood at 2.64 µmol/kg; in data set [6] it was 0.047 µmol/kg. Besides, the Ratio in [4] came out at 56. Also, the pKB in data set [5] amounted to 9.6. The Ki in [2] is 5.3 nM.
In turn, `COc1cc(C(=O)NS(=O)(=O)c2ccccc2C)ccc1Cn1cc(C)c2ccc(C(=O)NCC(C)CC(F)(F)F)cc21` (stereo not drawn) came in with a median effective dose (ED50) in data set [3] of 2.29 µmol/kg. The compound further came in with a negative-log KB (pKB) in data set [5] of 9.6. This compound yielded an inhibition constant Ki in data set [2] of 0.44 nM.
Consider `COc1cc(C(=O)NS(=O)(=O)c2ccccc2C)ccc1Cc1cn(C)c2ccc(C(=O)NCCCC(F)(F)F)cc12`, for which, in [5], the pKB was 8.7. Moreover, the Ki in [2] came to 7.5 nM.
The matching figures for `COc1cc(C(=O)NS(=O)(=O)c2ccccc2Cl)ccc1Cn1ccc2ccc(C(=O)NCC(C)CC(F)(F)F)cc21` (stereo not drawn): 8.9 and 4.2 nM.
Consider `CCn1cc(Cc2ccc(C(=O)NS(=O)(=O)c3ccccc3C)cc2OC)c2cc(C(=O)NCC(C)CC(F)(F)F)ccc21` (stereo not drawn), for which the median effective dose (ED50) was determined as 1.42 µmol/kg in data set [3] and 0.011 µmol/kg in data set [6]. Further, the Ratio in data set [4] is 129. In addition, the pKB in data set [5] was 10.1. This compound also had an inhibition constant (Ki) in data set [2] of 0.38 nM.
